# Measured values: ChEMBL document CHEMBL1255376, “Comparative surveillance study of telavancin activity against recently collected gram-positive clinical isolates from across the United States” (2008)
# Assays:
# Assay type in all cases: functional
# [1] = system: Staphylococcus capitis; test: Antibacterial activity against methicillin-resistant coagulase-negative Staphylococcus capitis clinical isolate by broth microdilution method
# In short: (§1)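 MICs by CLSI broth microdilution in frozen trays pre-loaded with serial dilutions of each agent. Quality-control strains run in parallel: E. faecalis ATCC 29212 and ATCC 51299, S. aureus ATCC 29213, S. pneumoniae ATCC 49619. Comparator susceptibility categories follow CLSI breakpoints. Methicillin resistance in staphylococci assigned from the oxacillin MIC.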
# [2] = system: Staphylococcus xylosus; test: Antibacterial activity against methicillin-resistant coagulase-negative Staphylococcus xylosus clinical isolate by broth microdilution method; in short: as §1
# [3] = system: Staphylococcus saprophyticus; test: Antibacterial activity against methicillin-resistant coagulase-negative Staphylococcus saprophyticus clinical isolate by broth microdilution method; in short: as §1
# [4] = system: Streptococcus mitis; test: Antibacterial activity against Streptococcus mitis clinical isolate by broth microdilution method
# In short: (§2)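 MIC by CLSI broth microdilution in frozen microtiter trays holding serial dilutions of each agent, prepared from standard laboratory powders. E. faecalis ATCC 29212 and ATCC 51299, S. aureus ATCC 29213 and S. pneumoniae ATCC 49619 run in parallel as quality-control strains. Comparator susceptibility interpreted with CLSI breakpoints.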
# [5] = system: Streptococcus sp.; test: Antibacterial activity against Streptococcus sp. clinical isolate by broth microdilution method
# In short: (§3)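 MIC by CLSI broth microdilution in frozen microtiter trays holding serial dilutions of each agent, prepared from standard laboratory powders. Comparator susceptibility interpreted with CLSI breakpoints.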
# [6] = system: Staphylococcus saprophyticus; test: Antibacterial activity against methicillin-susceptible coagulase-negative Staphylococcus saprophyticus clinical isolate by broth microdilution method; in short: as §1
# [7] = system: Staphylococcus aureus; test: Antibacterial activity against methicillin-susceptible Staphylococcus aureus clinical isolate by broth microdilution method; in short: as §1
# [8] = system: Streptococcus oralis; test: Antibacterial activity against Streptococcus oralis clinical isolate by broth microdilution method; in short: as §2
# [9] = system: Staphylococcus; test: Antibacterial activity against daptomycin-nonsusceptible coagulase-negative Staphylococcus isolate 1285835 by broth microdilution method; in short: as §2
# [10] = Antibacterial activity against Streptococcus sp. Group G clinical isolate by broth microdilution method; in short: as §2
# [11] = system: Staphylococcus hominis; test: Antibacterial activity against methicillin-susceptible coagulase-negative Staphylococcus hominis clinical isolate by broth microdilution method; in short: as §1
# [12] = system: Enterococcus faecium; test: Antibacterial activity against vancomycin-resistant and teichoplanin-susceptible Enterococcus faecium clinical isolate by broth microdilution method; in short: as §1
# [13] = system: Streptococcus sp.; test: Antibacterial activity against Streptococcus sp. Group F clinical isolate by broth microdilution method; in short: as §3
# [14] = system: Staphylococcus haemolyticus; test: Antibacterial activity against methicillin-resistant coagulase-negative Staphylococcus haemolyticus clinical isolate by broth microdilution method; in short: as §1
# [15] = system: Staphylococcus haemolyticus; test: Antibacterial activity against methicillin-susceptible coagulase-negative Staphylococcus haemolyticus clinical isolate by broth microdilution method; in short: as §1
# [16] = system: Enterococcus faecium; test: Antibacterial activity against vancomycin- and teichoplanin-nonsusceptible Enterococcus faecium clinical isolate by broth microdilution method; in short: as §1
# [17] = system: Mammaliicoccus sciuri; test: Antibacterial activity against methicillin-susceptible coagulase-negative Staphylococcus sciuri clinical isolate by broth microdilution method; in short: as §1
# [18] = system: Streptococcus pneumoniae; test: Antibacterial activity against penicillin resistant Streptococcus pneumoniae clinical isolate by broth microdilution method; in short: as §1
# [19] = system: Staphylococcus aureus; test: Antibacterial activity against methicillin-resistant Staphylococcus aureus clinical isolate by broth microdilution method; in short: as §1
# [20] = system: Streptococcus sanguinis; test: Antibacterial activity against Streptococcus sanguinis clinical isolate by broth microdilution method; in short: as §2
# [21] = Antibacterial activity against Streptococcus sp. Group C clinical isolate by broth microdilution method; in short: as §2
# [22] = system: Streptococcus pneumoniae; test: Antibacterial activity against penicillin intermediate Streptococcus pneumoniae clinical isolate by broth microdilution method; in short: as §1
# [23] = system: Streptococcus intermedius; test: Antibacterial activity against Streptococcus intermedius clinical isolate by broth microdilution method; in short: as §2
# [24] = system: Streptococcus pneumoniae; test: Antibacterial activity against penicillin susceptible Streptococcus pneumoniae clinical isolate by broth microdilution method; in short: as §1
# [25] = system: Enterococcus faecalis; test: Antibacterial activity against vancomycin- and teichoplanin-nonsusceptible Enterococcus faecalis clinical isolate by broth microdilution method; in short: as §1
# [26] = system: Staphylococcus warneri; test: Antibacterial activity against methicillin-susceptible coagulase-negative Staphylococcus warneri clinical isolate by broth microdilution method; in short: as §1
# [27] = system: Staphylococcus; test: Antibacterial activity against methicillin-resistant coagulase-negative unspeciated Staphylococcus clinical isolate by broth microdilution method; in short: as §1
# [28] = system: Staphylococcus capitis; test: Antibacterial activity against daptomycin-nonsusceptible Staphylococcus capitis isolate 1285355 by broth microdilution method; in short: as §2
# [29] = system: Staphylococcus epidermidis; test: Antibacterial activity against methicillin-susceptible coagulase-negative Staphylococcus epidermidis clinical isolate by broth microdilution method; in short: as §1
# [30] = system: Staphylococcus warneri; test: Antibacterial activity against methicillin-resistant coagulase-negative Staphylococcus warneri clinical isolate by broth microdilution method; in short: as §1
# [31] = system: Staphylococcus capitis; test: Antibacterial activity against methicillin-susceptible coagulase-negative Staphylococcus capitis clinical isolate by broth microdilution method; in short: as §1
# [32] = system: Streptococcus constellatus; test: Antibacterial activity against Streptococcus constellatus clinical isolate by broth microdilution method; in short: as §2
# [33] = system: Staphylococcus aureus; test: Antibacterial activity against vancomycin-, methicillin-resistant Staphylococcus aureus VRS3 by broth microdilution method
# In short: (§4)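 VISA and VRSA strains from the NARSA repository were tested separately from the surveillance isolates. MICs by CLSI broth microdilution in frozen trays with serial dilutions. Quality-control strains run in parallel. Susceptibility categories follow CLSI breakpoints, and methicillin resistance was assigned from the oxacillin MIC.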
# [34] = system: Enterococcus faecalis; test: Antibacterial activity against vancomycin-resistant and teichoplanin-susceptible Enterococcus faecalis clinical isolate by broth microdilution method; in short: as §1
# [35] = system: Staphylococcus aureus; test: Antibacterial activity against methicillin-resistant Staphylococcus aureus
# [36] = system: Streptococcus pyogenes; test: Antibacterial activity against Streptococcus pyogenes clinical isolate by broth microdilution method; in short: as §2
# [37] = system: Staphylococcus aureus; test: Antibacterial activity against vancomycin-intermediate methicillin-resistant Staphylococcus aureus NRS17 by broth microdilution method; in short: as §4
# [38] = system: Staphylococcus hominis; test: Antibacterial activity against methicillin-resistant coagulase-negative Staphylococcus hominis clinical isolate by broth microdilution method; in short: as §1
# [39] = system: Staphylococcus; test: Antibacterial activity against methicillin-susceptible coagulase-negative unspeciated Staphylococcus clinical isolate by broth microdilution method; in short: as §1
smiles,measurement,setting,value
CCCCCCCCCCNCCN[C@@]1(C)C[C@H](O[C@H]2[C@H](Oc3c4cc5cc3Oc3ccc(cc3Cl)[C@@H](O)[C@@H](NC(=O)[C@@H](CC(C)C)NC)C(=O)N[C@@H](CC(N)=O)C(=O)N[C@H]5C(=O)N[C@H]3C(=O)N[C@H](C(=O)N[C@H](C(=O)O)c5cc(O)c(CNCP(=O)(O)O)c(O)c5-c5cc3ccc5O)[C@H](O)c3ccc(c(Cl)c3)O4)O[C@H](CO)[C@@H](O)[C@@H]2O)O[C@@H](C)[C@H]1O [TELAVANCIN],MIC50,[1],0.25 µg/mL
same,MIC90,[1],0.5 µg/mL
same,MIC50,[2],0.25 µg/mL
same,MIC90,[2],0.5 µg/mL
same,MIC50,[3],0.25 µg/mL
same,MIC90,[3],0.5 µg/mL
same,MIC50,[4],0.03 µg/mL
same,MIC90,[4],0.12 µg/mL
same,MIC50,[5],0.03 µg/mL
same,MIC90,[5],0.12 µg/mL
same,MIC50,[6],0.25 µg/mL
same,MIC90,[6],0.5 µg/mL
same,MIC50,[7],0.25 µg/mL
same,MIC90,[7],0.5 µg/mL
same,MIC50,[8],0.03 µg/mL
same,MIC90,[8],0.12 µg/mL
same,MIC,[9],0.5 µg/mL
same,MIC,[10],0.03 µg/mL
same,MIC50,[10],0.03 µg/mL
same,MIC90,[10],0.06 µg/mL
same,MIC50,[11],0.25 µg/mL
same,MIC90,[11],0.5 µg/mL
same,MIC50,[12],0.25 µg/mL
same,MIC90,[12],2 µg/mL
same,MIC,[13],0.03 µg/mL
same,MIC50,[13],0.03 µg/mL
same,MIC90,[13],0.06 µg/mL
same,MIC50,[14],0.25 µg/mL
same,MIC90,[14],0.5 µg/mL
same,MIC50,[15],0.25 µg/mL
same,MIC90,[15],0.5 µg/mL
same,MIC50,[16],4 µg/mL
same,MIC90,[16],8 µg/mL
same,MIC50,[17],0.25 µg/mL
same,MIC90,[17],0.5 µg/mL
same,MIC50,[18],0.015 µg/mL
same,MIC90,[18],0.015 µg/mL
same,MIC50,[19],0.25 µg/mL
same,MIC90,[19],0.25 µg/mL
same,MIC50,[20],0.03 µg/mL
same,MIC90,[20],0.12 µg/mL
same,MIC,[21],0.03 µg/mL
same,MIC50,[21],0.03 µg/mL
same,MIC90,[21],0.06 µg/mL
same,MIC50,[22],0.015 µg/mL
same,MIC90,[22],0.015 µg/mL
same,MIC50,[23],0.03 µg/mL
same,MIC90,[23],0.12 µg/mL
same,MIC50,[24],0.015 µg/mL
same,MIC90,[24],0.03 µg/mL
same,MIC50,[25],8 µg/mL
same,MIC90,[25],16 µg/mL
same,MIC50,[26],0.25 µg/mL
same,MIC90,[26],0.5 µg/mL
same,MIC50,[27],0.25 µg/mL
same,MIC90,[27],0.5 µg/mL
same,MIC,[28],1 µg/mL
same,MIC50,[29],0.25 µg/mL
same,MIC90,[29],0.5 µg/mL
same,MIC50,[30],0.25 µg/mL
same,MIC90,[30],0.5 µg/mL
same,MIC50,[31],0.25 µg/mL
same,MIC90,[31],0.5 µg/mL
same,MIC50,[32],0.03 µg/mL
same,MIC90,[32],0.12 µg/mL
same,MIC,[33],4 µg/mL
same,MIC,[34],0.25 µg/mL
same,MIC50,[35],0.14 µM
same,MIC50,[36],0.03 µg/mL
same,MIC90,[36],0.06 µg/mL
same,MIC,[37],1 µg/mL
same,MIC50,[38],0.25 µg/mL
same,MIC90,[38],0.5 µg/mL
same,MIC50,[39],0.25 µg/mL
same,MIC90,[39],0.5 µg/mL
